Measurements taken from ChEMBL document CHEMBL1938318, “Design, synthesis and evaluation of novel molecules with a diphenyl ether nucleus as potential antitubercular agents” (Bioorg Med Chem Lett, 2012).
The source made the active and inactive calls. The rule behind the calls is not given here.

How the values were obtained:
[1] = tested on: Mycobacterium tuberculosis; experiment: Antitubercular activity against Mycobacterium bovis BCG infected in BALB/c mouse assessed as reduction in peribronchial accumulation of granulocytes in lungs at 25 mg/kg, po qd administered 48 hrs post infection for 6 weeks by hematoxylin/eosin staining; format: functional, organism-based; parameters: dose 25 mg/kg; settings: variant bovis BCG
[2] = tested on: Mycobacterium tuberculosis; experiment: Antitubercular activity against Mycobacterium bovis BCG infected in BALB/c mouse assessed as log reduction in CFU in lungs at 25 mg/kg, po qd administered 48 hrs post infection for 6 weeks measured after 6 weeks (reference value: 4.64+/-0.17 log10CFU); format: functional, variant bovis BCG
Outline: (§1)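 Female BALB/c mice infected intravenously with approx. 1 × 10⁵ CFU M. bovis BCG; compound given orally at 25 mg/kg once daily for six weeks, then sacrificed. Lung and spleen homogenates plated on modified Lowenstein-Jensen medium, colonies counted after six weeks at 37 °C; mean log10 CFU per organ versus vehicle-treated group (n = 6–8 mice/group).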

[3] = tested on: Mycobacterium tuberculosis; experiment: Antitubercular activity against Mycobacterium bovis BCG infected in BALB/c mouse assessed as reduction in perivascular accumulation of epitheloid macrophages in lungs at 25 mg/kg, po qd administered 48 hrs post infection for 6 weeks by hematoxylin/eosin staining; format: functional, organism-based; parameters: dose 25 mg/kg; settings: variant bovis BCG
[4] = tested on: Mycobacterium tuberculosis; experiment: Antitubercular activity against Mycobacterium bovis BCG infected in BALB/c mouse assessed as reduction in peribronchial accumulation of lymphocytes in lungs at 25 mg/kg, po qd administered 48 hrs post infection for 6 weeks by hematoxylin/eosin staining; format: functional, organism-based; parameters: dose 25 mg/kg; settings: variant bovis BCG
[5] = tested on: Mycobacterium tuberculosis; experiment: Antitubercular activity against Mycobacterium bovis BCG infected in BALB/c mouse assessed as reduction in perivascular accumulation of granulocytes in lungs at 25 mg/kg, po qd administered 48 hrs post infection for 6 weeks by hematoxylin/eosin staining; format: functional, organism-based; parameters: dose 25 mg/kg; settings: variant bovis BCG
[6] = tested on: Mycobacterium tuberculosis; experiment: Antitubercular activity against Mycobacterium bovis BCG infected in BALB/c mouse assessed as reduction in perivascular accumulation of lymphocytes in lungs at 25 mg/kg, po qd administered 48 hrs post infection for 6 weeks by hematoxylin/eosin staining; format: functional, organism-based; parameters: dose 25 mg/kg; settings: variant bovis BCG
[7] = tested on: Mycobacterium tuberculosis; experiment: Antitubercular activity against Mycobacterium bovis BCG infected in BALB/c mouse assessed as log reduction in CFU in spleen at 25 mg/kg, po qd administered 48 hrs post infection for 6 weeks measured after 6 weeks (reference value: 4.79+/-0.25 log10CFU); format: functional, variant bovis BCG; outline: as §1
[8] = tested on: Mycobacterium tuberculosis; experiment: Antitubercular activity against Mycobacterium bovis BCG infected in BALB/c mouse assessed as reduction in peribronchial accumulation of epitheloid macrophages in lungs at 25 mg/kg, po qd administered 48 hrs post infection for 6 weeks by hematoxylin/eosin staining; format: functional, organism-based; parameters: dose 25 mg/kg; settings: variant bovis BCG

Compound | Activity [1] | log10cfu [2] | Activity [3] | Activity [4] | Activity [5] | Activity [6] | log10cfu [7] | Activity [8]
O=C(Cc1cccc(Oc2ccccc2)c1)Nc1ccc(Cl)c(Cl)c1 | Active | 2 | Active | Active | Active | Active | 2 | Active
NNC(=O)c1ccncc1 [ISONIAZID] |  | 2 |  |  |  |  | 3 | 
